Sampled rows, rich in hits. Any-hit rate of the full collection: about 2%.
14-3-3 Bad inh: disrupts binding of bovine 14-3-3 zeta to phospho-Bad peptide | P63103 | TR-FRET 14-3-3zeta/Dy647-pBad peptide displacement, 1 h | inhibition, % at 21.7 µM | actives 0.71% (n = 220,000) | AID 781;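 active = inhibition above about 70%, limit read from the data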;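 note: 0% = full 14-3-3 plus peptide FRET controls and 100% = background without 14-3-3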
Target sequence (P63103 whole entry, looked up): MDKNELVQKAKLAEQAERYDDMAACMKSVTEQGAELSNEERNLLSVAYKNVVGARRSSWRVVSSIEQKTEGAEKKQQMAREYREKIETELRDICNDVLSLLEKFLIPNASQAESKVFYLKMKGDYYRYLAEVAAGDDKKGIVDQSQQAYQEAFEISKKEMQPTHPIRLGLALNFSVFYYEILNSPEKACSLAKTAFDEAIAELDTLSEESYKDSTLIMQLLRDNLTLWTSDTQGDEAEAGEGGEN
Diaph act CS: diaphorase activation or chemical reduction counter-screen. AID 1229. actives 0.005% (n = 190,000). Diaphorase/resazurin coupled assay, resorufin fluorescence, 16 min; hits give high values; 1 = vehicle wells, 0 = NADH-free wells. activation factor at 20 µM;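 active = diaphorase activity raised at least twofold by the compound at 20 µM; inactive = activation factor below 2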
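Material: purified diaphorase enzyme from Clostridium kluyveri; Also added: 0.114 mM NADH and 0.1 mM resazurin, final amounts; Doses: single compound dose of 20 µM, 1% DMSO final; Times: 16 min enzyme reaction, ambient temperature; Detection: resorufin fluorescence, excitation 544 nm, emission 590 nm; Measure: increased resorufin signal from activators or reducing compounds.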
NCF1 inh: p47phox (human) inhibition; P14598; p47phox/p22phox peptide binding, fluorescence polarization, 2 h; inhibition, % at 24.7 µM; actives 0.53% (n = 220,000);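 note: 0% = p47phox with labelled peptide and 100% = labelled peptide alone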
eIF4E-4G inh: inhibitors of eIF4E and eIF4G interaction in translation initiation; inhibition, % at 21.7 µM; actives 0.37% (n = 220,000); TR-FRET eIF4E-eIF4GI(517-606) binding, 2 h;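 note: 0% = full FRET control wells and 100% = background wells lacking eIF4GI fragment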
Hck-Nef inh: inhibitors of human Hck kinase activated by Nef | P08631 | Recombinant Hck-YEEI plus Nef, Z-Lyte FRET kinase assay | inhibition, % at 20 µM | actives 0.68% (n = 220,000) | AID 463187;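 active = Hck-Nef kinase inhibition above about 50%, limit read from the data; inactive = inhibition below that limit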;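 note: 0% = DMSO with Hck plus Nef and 100% = Hck alone without Nef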
Hck Nef conf: Hck-Nef kinase inhibition, confirmation; AID 463188; shares compounds with Hck-Nef inh; calls only at 10 µM; Recombinant Hck-YEEI:Nef, Z-Lyte FRET kinase assay; actives 28% (n = 1,300);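 active = average inhibition of at least 50%, with Z-scores no higher than 3 in both the phospho-tyrosine peptide and fluorescence counterscreens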
Starred values were filed as active, the others as inactive; i = inactive; x = no result shown; + = active, no number; [ ] = another dose, or the depositor's remark.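 Rule for the calls, unless noted: active = inhibition above about 30% (limit read from the data); inactive = the rest.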

SMILES	14-3-3 Bad inh	Diaph act CS	NCF1 inh	eIF4E-4G inh	Hck-Nef inh	Hck Nef conf
O=C(CN1CC[n+]2c(-c3cccs3)csc21)c1ccc(-c2ccccc2)cc1	-13	1.5	20	-4	143*	+
N=c1c2c(-c3ccccc3)c(-c3ccccc3)oc2ncn1CCN1CCOCC1	0	0.7	-13	5	78*	+
O=C1OC(/C=C/c2ccccc2)=NC/1=C\c1cccnc1	0	0.9	-6	2	82*	+
Cc1snnc1C(=O)NC(=S)Nc1ccccc1	5	x	-9	-1	0	x
CC(C)CCNC(=O)CN(C(=O)CCC(=O)Nc1ccccn1)c1ccc(F)c(Cl)c1	0	1	0	3	-13	x
CCN1CCN(Cc2ccc(NC(=O)c3cc(NC(=O)c4nccnc4N)cc(OC)c3)cc2C(F)(F)F)CC1	-4	x	-40	-3	30	x
CSCC[C@@H](C(=O)Nc1ccc2c(c1)OCCO2)N1Cc2ccccc2C1=O	2	0.9	-7	1	1	x
O=C(CCCN1C(=O)/C(=C\c2cccs2)SC1=S)NNC(=O)c1cccnc1	-12	1	-17	1	19	x
COc1ccccc1N1C(=N)S/C(=C\c2ccc(-c3ccccc3C(=O)O)o2)C1=O	-10	0.7	-58	17	60*	+
CSc1nnc2c(n1)OC1(Nc3ccccc3-2)C(=O)Nc2ccccc21 (configuration not stated)	-4	0.9	-4	5	-14	x
Nc1c(C(=O)N/N=C/c2ccc([N+](=O)[O-])cc2)sc2nnc(-c3ccccc3)c(-c3ccccc3)c12	2	x	2	-6	32	x
Cc1ccccc1N=Nc1c(C)[nH]n(-c2ccccc2)c1=O	-9	0.8	-10	59*	21	x
CSc1nc(N(C)CCO)c2sc3nc(-c4ccco4)c4c(c3c2n1)CCC4	9	0.8	-21	26	89*	i
C=CCc1ccccc1OCC(O)CNC (configuration not stated)	1	1.1	-2	-3	2	x
CCc1ccccc1S(=O)(=O)Cc1ccc(C(=O)NCc2cccs2)o1	-6	0.9	-13	2	18	x
O=C(Nc1ccc(Cl)cc1)/C(=C/c1ccc([N+](=O)[O-])cc1)c1nc2ccccc2s1	-2	0.9	-6	11	28	x
CCC(c1nnnn1Cc1ccc(F)cc1)N1CCN(C2CCCCC2)CC1 (configuration not stated)	48	1	-9	5	0	x
Cc1cc(C)c2c(c1)/C(=N\N=c1\sc3ccccc3n1C)C(=O)N2	3	x	-32	-9	51*	i
Cc1ccc(S(=O)(=O)C(C#N)c2nc3ccccc3nc2OCCO)cc1 (configuration not stated)	0	1	-3	2	5	x
CSc1ccccc1Nc1ncnc(N)n1	-4	x	-12	3	-9	x
CNc1nc(N)c(C(=O)C23CC4CC(CC(C4)C2)C3)s1	-8	0.8	-3	0	22	x
Nc1ccc(-c2nc3ccc(N)cc3s2)cc1	7	x	-10	-7	61*	i
Cc1c(O)c(CN(C)C)cc2c1oc(=O)c1ccccc12	-1	x	-8	1	5	x
O=C1NN(c2ccccc2)C(=O)/C1=C\c1coc2ccc(O)cc2c1=O	16	x	11	7	71*	+
O=C(Nc1nc2ccsc2c(=O)s1)c1ccco1	6	x	-6	-7	65*	i
SMILES	14-3-3 Bad inh	Diaph act CS	NCF1 inh	eIF4E-4G inh	Hck-Nef inh	Hck Nef conf
COc1ccc(N(CC(=O)Nc2ccccc2C(N)=O)S(=O)(=O)c2ccc(C)c([N+](=O)[O-])c2)cc1	0	0.8	-17	-1	15	x
O=C(CSc1nnc(CNC(=O)c2c(F)cccc2Cl)o1)Nc1ccc2c(c1)OCO2	-21	1	31*	0	23	x
COc1ccc2nc(C)cc(SCC(=O)Nc3c(C)cc(C)cc3C)c2c1	67	1	23	9	51*	i
N#C/C(=C\c1coc2ccc(O)cc2c1=O)C(=O)Nc1nc2ccccc2s1	43	x	-87	21	64*	i
CC(C)C(C(=O)O)N1C(=O)/C(=C/C=C/c2ccco2)SC1=S (configuration not stated)	71*[fluorescence artefact?]	0.5	-81	46*	83*	i
CCc1ccc(/C=N/Nc2ncnc3nc[nH]c23)cc1	-2	x	7	-3	95*	+
COc1ccccc1C(=O)Oc1cc(N)n(S(=O)(=O)c2ccc(C)cc2)n1	51	0.9	-4	-1	94*	+
COc1ccc(CCCc2nnc(SCC(=O)Nc3ccc(OC)cc3)o2)cc1	13	0.9	1	3	24	x
COc1cccc(Nc2ncc(C#N)c(N)n2)c1	-1	x	-14	-2	57*	+
CC(C)(C)c1ccc(NNC(=O)C2CCC2)cc1	-1	x	-10	2	3	x
CC(=O)c1sc2nc(CSc3nnnn3-c3ccccc3)[nH]c(=O)c2c1C	26	0.6	-33	31*	53*	+
Cc1ccc(-c2[nH]ncc2/C=N/n2c(C)nc3ccccc3c2=O)cc1	21	x	22	-1	60*	i
C=CCc1cc(C)ccc1OCCOCCn1ccnc1	1	1	-6	-4	2	x
Cc1cc(=O)oc2cc(NC(=O)c3cc4ccccc4o3)ccc12	22	0.9	4	-2	5	x
O=[N+]([O-])c1ccc(-c2nn(-c3ccccc3)cc2/C=N/n2c(-c3ccncc3)n[nH]c2=S)cc1	10	x	-8	9	54*	i
O=C(O)c1ccc(N/N=C/c2ccc(OC(=O)c3cccc(Cl)c3)cc2)cc1	32	x	-1	26	56*	+
CS(=O)(=O)c1[nH]nc(-c2ccccc2)c1C#N	1	x	2	1	1	x
Cc1ccc(C(NC(=O)N2CCOCC2)=C(Cl)Cl)cc1F	-2	0.6	42*	3	2	x
Cc1ccc(OCCSc2nnc(NC(=O)c3ccco3)s2)cc1	-3	0.9	-10	2	-20	x
Cc1ccc(NC(=O)CSc2nnc(CNC(=O)c3c(F)cccc3Cl)o2)cc1	10	0.8	3	-1	2	x
Cn1cccc1CC(=O)NNC(=S)NC(=O)c1ccc(F)cc1	-9	x	-2	-1	-6	x
O=C(N/N=C/c1ccc(Br)s1)c1ccccc1[N+](=O)[O-]	7	0.8	-3	1	7	x
CC1=N/C(=C/c2ccco2)C(=O)O1	38	0.9	-26	13	58*	i

Compound activity as filed in PubChem BioAssay.
